Measurements taken from the M2OR odorant receptor database.
Residue numbers refer to the chain shown, from its start.

How the values were obtained:
Conditions in all cases: stereoisomer not certain
OR5H1 = tested on: T1, OR5H1
T1 sequence (whole entry): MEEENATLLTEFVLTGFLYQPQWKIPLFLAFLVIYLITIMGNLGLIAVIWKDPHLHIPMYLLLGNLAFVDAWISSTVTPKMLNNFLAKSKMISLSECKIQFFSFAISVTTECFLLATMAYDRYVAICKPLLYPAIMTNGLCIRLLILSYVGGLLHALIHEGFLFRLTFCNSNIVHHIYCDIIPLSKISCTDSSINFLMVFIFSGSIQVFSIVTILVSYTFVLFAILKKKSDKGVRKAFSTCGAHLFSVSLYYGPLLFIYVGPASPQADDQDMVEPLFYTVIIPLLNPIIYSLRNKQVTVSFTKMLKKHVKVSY
Method in brief: (§1)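 Transient luciferase assays in mammalian cell lines were common, though methods varied by source. The values come from published papers and their supplementary material, with extra details from the original authors when needed. Responsive refers to a measured signal the original authors judged statistically different from baseline, and non-responsive (inactive) to the remainder.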

OR5H2 = tested on: T2, OR5H2
T2 sequence (whole entry): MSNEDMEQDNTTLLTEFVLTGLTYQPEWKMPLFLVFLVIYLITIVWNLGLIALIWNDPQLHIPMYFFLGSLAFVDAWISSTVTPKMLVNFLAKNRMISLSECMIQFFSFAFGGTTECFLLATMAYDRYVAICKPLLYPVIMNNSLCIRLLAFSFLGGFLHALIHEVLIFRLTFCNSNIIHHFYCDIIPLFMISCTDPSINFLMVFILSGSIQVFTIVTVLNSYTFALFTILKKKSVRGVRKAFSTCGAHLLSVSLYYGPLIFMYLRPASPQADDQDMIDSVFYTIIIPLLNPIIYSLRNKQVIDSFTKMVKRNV
Method in brief: as §1

OR5H6 (Homo sapiens) = target: T3, OR5H6 (Homo sapiens) (UniProt Q8NGV6)
T3 sequence (whole entry): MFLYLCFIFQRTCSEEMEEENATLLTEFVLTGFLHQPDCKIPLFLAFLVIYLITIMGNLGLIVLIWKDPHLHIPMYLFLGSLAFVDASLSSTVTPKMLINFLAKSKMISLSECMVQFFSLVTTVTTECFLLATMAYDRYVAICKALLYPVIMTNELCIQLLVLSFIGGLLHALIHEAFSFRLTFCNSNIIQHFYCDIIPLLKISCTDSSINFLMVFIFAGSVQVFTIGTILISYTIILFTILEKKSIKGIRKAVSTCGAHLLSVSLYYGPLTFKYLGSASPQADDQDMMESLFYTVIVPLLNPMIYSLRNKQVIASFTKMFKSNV
Method in brief: as §1

OR5I1 (Homo sapiens) = target: T4, OR5I1 (Homo sapiens) (UniProt Q13606)
T4 sequence (whole entry): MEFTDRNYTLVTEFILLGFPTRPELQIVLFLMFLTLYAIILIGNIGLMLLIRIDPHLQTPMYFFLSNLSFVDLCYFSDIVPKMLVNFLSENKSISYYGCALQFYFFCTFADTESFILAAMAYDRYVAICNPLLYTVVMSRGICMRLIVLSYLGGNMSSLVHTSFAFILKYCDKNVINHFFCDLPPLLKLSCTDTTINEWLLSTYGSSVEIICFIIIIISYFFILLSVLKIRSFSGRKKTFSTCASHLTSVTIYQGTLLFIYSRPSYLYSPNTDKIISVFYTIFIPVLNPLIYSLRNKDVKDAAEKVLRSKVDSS
Method in brief: as §1

OR5J2 (Homo sapiens) = target: T5, OR5J2 (Homo sapiens) (UniProt Q8NH18)
T5 sequence (whole entry): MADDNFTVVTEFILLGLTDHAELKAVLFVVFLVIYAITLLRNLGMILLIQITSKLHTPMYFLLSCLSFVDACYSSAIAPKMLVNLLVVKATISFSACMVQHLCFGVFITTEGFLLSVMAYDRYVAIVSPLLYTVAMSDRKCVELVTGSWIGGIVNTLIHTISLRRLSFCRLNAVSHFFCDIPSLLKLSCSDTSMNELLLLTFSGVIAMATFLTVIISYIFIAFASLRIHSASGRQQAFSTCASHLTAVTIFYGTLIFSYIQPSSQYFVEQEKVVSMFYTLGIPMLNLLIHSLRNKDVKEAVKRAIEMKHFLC
Method in brief: as §1

OR5K1 (Homo sapiens) = target: T6, OR5K1 (Homo sapiens) (UniProt Q8NHB7)
T6 sequence (whole entry): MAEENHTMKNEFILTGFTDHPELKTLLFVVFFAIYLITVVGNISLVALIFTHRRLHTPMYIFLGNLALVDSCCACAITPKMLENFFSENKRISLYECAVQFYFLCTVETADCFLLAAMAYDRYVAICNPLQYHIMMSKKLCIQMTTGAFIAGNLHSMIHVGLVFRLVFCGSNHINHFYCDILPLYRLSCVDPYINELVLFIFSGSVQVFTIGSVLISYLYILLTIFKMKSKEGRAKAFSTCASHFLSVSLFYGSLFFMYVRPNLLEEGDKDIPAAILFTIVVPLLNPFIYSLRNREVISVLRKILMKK
Method in brief: as §1

OR5K1 F62L = tested on: OR5K1 F62L
Method in brief: as §1

OR5K2 (Homo sapiens) = target: T7, OR5K2 (Homo sapiens) (UniProt Q8NHB8)
T7 sequence (whole entry): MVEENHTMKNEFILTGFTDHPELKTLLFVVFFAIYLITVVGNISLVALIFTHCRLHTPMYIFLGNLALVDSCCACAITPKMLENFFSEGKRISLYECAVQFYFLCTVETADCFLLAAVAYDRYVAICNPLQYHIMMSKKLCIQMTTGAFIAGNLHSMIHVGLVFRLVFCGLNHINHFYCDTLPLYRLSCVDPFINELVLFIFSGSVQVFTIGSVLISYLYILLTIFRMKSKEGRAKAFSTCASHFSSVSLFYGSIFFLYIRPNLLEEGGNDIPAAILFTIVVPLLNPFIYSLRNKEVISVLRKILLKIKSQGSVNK
Method in brief: as §1

OR5K2 L197M = tested on: T8, OR5K2 L197M
T8 sequence (whole entry): T7 sequence (whole entry) with L197M
Method in brief: as §1

OR5K3 (Homo sapiens) = target: T9, OR5K3 (Homo sapiens) (UniProt A6NET4)
T9 sequence (whole entry): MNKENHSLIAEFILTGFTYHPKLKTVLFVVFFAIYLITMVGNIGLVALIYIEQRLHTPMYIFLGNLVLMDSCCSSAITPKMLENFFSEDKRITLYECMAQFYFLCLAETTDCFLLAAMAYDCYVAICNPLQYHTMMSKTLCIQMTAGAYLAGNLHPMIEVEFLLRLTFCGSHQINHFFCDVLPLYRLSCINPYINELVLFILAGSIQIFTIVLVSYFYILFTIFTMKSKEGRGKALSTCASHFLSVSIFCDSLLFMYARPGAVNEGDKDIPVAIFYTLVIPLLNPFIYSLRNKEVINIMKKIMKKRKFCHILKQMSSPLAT
Method in brief: as §1

OR5K4 (Homo sapiens) = target: T10, OR5K4 (Homo sapiens) (UniProt A6NMS3)
T10 sequence (whole entry): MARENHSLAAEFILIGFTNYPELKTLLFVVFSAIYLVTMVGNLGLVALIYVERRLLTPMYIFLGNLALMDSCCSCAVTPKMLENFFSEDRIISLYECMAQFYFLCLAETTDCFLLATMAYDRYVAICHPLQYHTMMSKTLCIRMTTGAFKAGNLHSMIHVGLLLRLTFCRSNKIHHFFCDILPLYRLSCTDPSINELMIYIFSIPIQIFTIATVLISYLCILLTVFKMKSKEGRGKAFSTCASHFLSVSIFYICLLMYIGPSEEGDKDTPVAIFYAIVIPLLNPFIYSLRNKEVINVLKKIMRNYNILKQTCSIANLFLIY
Method in brief: as §1

OR5L1 (Homo sapiens) = target: T11, OR5L1 (Homo sapiens) (UniProt Q8NGL2)
T11 sequence (whole entry): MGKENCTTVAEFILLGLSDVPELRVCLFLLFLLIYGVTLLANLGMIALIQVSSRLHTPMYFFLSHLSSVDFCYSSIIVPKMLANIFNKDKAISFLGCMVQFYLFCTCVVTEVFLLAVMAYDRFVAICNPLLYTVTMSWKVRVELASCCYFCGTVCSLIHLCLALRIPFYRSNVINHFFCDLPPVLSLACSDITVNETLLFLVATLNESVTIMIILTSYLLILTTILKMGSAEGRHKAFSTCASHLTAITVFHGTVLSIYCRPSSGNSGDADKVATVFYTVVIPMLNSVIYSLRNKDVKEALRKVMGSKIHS
Method in brief: as §1

OR5L2 (Homo sapiens) = target: T12, OR5L2 (Homo sapiens) (UniProt Q8NGL0)
T12 sequence (whole entry): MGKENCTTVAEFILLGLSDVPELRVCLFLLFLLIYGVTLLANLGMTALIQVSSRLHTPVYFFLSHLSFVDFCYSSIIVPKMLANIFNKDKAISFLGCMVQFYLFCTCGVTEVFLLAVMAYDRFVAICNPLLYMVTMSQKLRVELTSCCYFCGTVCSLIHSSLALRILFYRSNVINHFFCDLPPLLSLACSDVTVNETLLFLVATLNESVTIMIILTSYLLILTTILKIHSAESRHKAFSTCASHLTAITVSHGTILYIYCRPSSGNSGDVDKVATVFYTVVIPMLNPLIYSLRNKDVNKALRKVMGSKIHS
Method in brief: as §1

OR5M1 (Homo sapiens) = target: T13, OR5M1 (Homo sapiens) (UniProt Q8NGP8)
T13 sequence (whole entry): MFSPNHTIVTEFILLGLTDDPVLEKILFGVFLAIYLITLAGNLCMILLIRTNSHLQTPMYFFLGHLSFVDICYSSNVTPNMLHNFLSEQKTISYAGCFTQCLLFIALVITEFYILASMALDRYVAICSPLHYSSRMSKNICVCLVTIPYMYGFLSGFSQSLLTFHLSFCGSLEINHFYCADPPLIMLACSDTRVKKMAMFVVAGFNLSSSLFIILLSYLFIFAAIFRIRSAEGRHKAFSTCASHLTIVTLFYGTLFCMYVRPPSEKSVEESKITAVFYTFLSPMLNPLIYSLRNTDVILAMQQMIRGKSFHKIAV
Method in brief: as §1

OR5M1 T295R M301I = tested on: T14, OR5M1 T295R M301I
T14 sequence (whole entry): T13 sequence (whole entry) with T295R, M301I
Method in brief: as §1

OR5M10 (Homo sapiens) = target: T15, OR5M10 (Homo sapiens) (UniProt Q6IEU7)
T15 sequence (whole entry): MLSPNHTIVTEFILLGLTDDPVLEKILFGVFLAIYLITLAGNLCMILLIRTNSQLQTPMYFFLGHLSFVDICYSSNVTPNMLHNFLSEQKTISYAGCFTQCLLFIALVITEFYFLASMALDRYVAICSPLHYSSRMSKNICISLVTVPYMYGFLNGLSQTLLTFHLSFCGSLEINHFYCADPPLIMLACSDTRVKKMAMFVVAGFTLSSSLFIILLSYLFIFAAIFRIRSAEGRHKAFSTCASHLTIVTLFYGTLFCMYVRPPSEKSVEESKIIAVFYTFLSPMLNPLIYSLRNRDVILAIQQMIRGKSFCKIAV
Method in brief: as §1

OR5M11 (Homo sapiens) = target: T16, OR5M11 (Homo sapiens) (UniProt Q96RB7)
T16 sequence (whole entry): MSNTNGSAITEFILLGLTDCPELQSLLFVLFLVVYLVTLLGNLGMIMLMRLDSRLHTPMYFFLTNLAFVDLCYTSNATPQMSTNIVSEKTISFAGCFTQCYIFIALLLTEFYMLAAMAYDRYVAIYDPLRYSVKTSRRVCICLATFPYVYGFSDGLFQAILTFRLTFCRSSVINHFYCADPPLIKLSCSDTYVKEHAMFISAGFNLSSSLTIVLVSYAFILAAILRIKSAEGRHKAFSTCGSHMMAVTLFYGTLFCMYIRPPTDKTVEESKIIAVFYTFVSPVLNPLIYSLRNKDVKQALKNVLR
Method in brief: as §1

OR5M3 (Homo sapiens) = target: T17, OR5M3 (Homo sapiens) (UniProt Q8NGP4)
T17 sequence (whole entry): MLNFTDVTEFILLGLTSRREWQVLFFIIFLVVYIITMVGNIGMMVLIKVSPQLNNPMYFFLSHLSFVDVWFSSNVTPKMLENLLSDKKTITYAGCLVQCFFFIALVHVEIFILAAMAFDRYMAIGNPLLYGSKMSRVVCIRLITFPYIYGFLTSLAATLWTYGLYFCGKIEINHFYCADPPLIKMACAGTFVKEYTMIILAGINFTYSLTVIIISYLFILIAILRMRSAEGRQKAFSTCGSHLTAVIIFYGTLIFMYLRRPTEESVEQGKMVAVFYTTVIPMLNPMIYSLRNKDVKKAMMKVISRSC
Method in brief: as §1

OR5M3 N3Y A156T = tested on: T18, OR5M3 N3Y A156T
T18 sequence (whole entry): T17 sequence (whole entry) with N3Y, A156T
Method in brief: as §1
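Further: active if original authors judged signal statistically different from baseline.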

Sequence of OR5K1 F62L (as listed by the source, stated change not applied): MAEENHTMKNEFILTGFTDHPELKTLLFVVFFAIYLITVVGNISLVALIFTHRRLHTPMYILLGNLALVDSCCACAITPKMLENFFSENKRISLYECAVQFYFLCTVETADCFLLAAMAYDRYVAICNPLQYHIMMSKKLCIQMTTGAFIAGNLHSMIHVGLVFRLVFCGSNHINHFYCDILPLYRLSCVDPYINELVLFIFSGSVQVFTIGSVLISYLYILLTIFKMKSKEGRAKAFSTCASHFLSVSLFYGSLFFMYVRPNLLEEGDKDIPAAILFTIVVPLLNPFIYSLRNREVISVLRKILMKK

Compound	odorant receptor agonist call (OR5H1)	odorant receptor agonist call (OR5H2)	odorant receptor agonist call (OR5H6 (Homo sapiens))	odorant receptor agonist call (OR5I1 (Homo sapiens))	odorant receptor agonist call (OR5J2 (Homo sapiens))	odorant receptor agonist call (OR5K1 (Homo sapiens))	odorant receptor agonist call (OR5K1 F62L)	odorant receptor agonist call (OR5K2 (Homo sapiens))	odorant receptor agonist call (OR5K2 L197M)	odorant receptor agonist call (OR5K3 (Homo sapiens))	odorant receptor agonist call (OR5K4 (Homo sapiens))	odorant receptor agonist call (OR5L1 (Homo sapiens))	odorant receptor agonist call (OR5L2 (Homo sapiens))	odorant receptor agonist call (OR5M1 (Homo sapiens))	odorant receptor agonist call (OR5M1 T295R M301I)	odorant receptor agonist call (OR5M10 (Homo sapiens))	odorant receptor agonist call (OR5M11 (Homo sapiens))	odorant receptor agonist call (OR5M3 (Homo sapiens))	odorant receptor agonist call (OR5M3 N3Y A156T)
Cc1cnc(C)c(C)n1	inactive	inactive	inactive	inactive	inactive	active	active	inactive	inactive	inactive	inactive	inactive	inactive	inactive	inactive	inactive	inactive	inactive	inactive
CC1=C(O)C(=O)OC1C (stereo not given)	inactive	inactive	inactive	inactive	inactive	inactive		inactive	inactive	inactive	inactive	inactive	inactive	inactive	inactive	inactive	inactive	inactive	inactive
CCc1nccnc1CC						active		inactive		inactive	inactive								
CC(CO)CS (stereo not given)		inactive	inactive		inactive	inactive		inactive		inactive	inactive	inactive	inactive	inactive		inactive	inactive	inactive	
Cc1cnc(C)cn1						active		inactive		inactive	inactive								
CCc1nccnc1OC						active		inactive		inactive	inactive								
CC1CCc2nccnc21 (stereo not given)						active		inactive		inactive	inactive								
CCCC(S)CCOC(C)=O (stereo not given)	inactive	inactive	inactive	inactive	inactive	inactive		inactive	inactive	inactive	inactive	inactive	inactive	inactive	inactive	inactive	inactive	inactive	inactive
COc1nccnc1C(C)C						active		inactive		inactive	inactive							inactive	
CC1=C(O)C(=O)C(C)O1 (stereo not given)	inactive	inactive	inactive	inactive	inactive	inactive		inactive	inactive	inactive	inactive	inactive	inactive	inactive	inactive	inactive	inactive	active	inactive
CCCCCC(=O)C(C)C(C)=O (stereo not given)		inactive	inactive		inactive	inactive		inactive		inactive	inactive	inactive	inactive	inactive		inactive	inactive	inactive	
